Measurements published in ChEMBL document CHEMBL1127531, “Selective type IV phosphodiesterase inhibitors as antiasthmatic agents. The syntheses and biological activities of 3-(cyclopentyloxy)-4-methoxybenzamides and analogues” (J Med Chem, 1994).

Legend:
Phosphodiesterase 4A = target: T1, Phosphodiesterase 4A (Sus scrofa, UniProt O77823); experiment: Inhibitory potency against pig aortic PDE IV
T1 sequence (O77823 whole entry): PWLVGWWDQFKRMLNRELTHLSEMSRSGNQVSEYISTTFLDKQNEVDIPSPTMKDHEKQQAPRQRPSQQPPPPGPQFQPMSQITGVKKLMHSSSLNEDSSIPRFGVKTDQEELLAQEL
Method in brief: (§1)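 Pig aortic PDE isozymes were separated by DEAE-trisacryl anion-exchange chromatography. PDE III was assayed in the presence of rolipram (10 µM) and PDE IV in the presence of siguazodan (10 µM) to exclude cross-contamination.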

[1] = Inhibitory potency against pig aortic PDE III.; parameters: species or system Sus scrofa; method in brief: as §1
[2] = target: Phosphodiesterase 1 (Sus scrofa); experiment: Inhibitory potency against pig aortic PDE I.
Cavia porcellus [3] = experiment: In vivo bronchodilator effect on histamine-induced bronchospasm in anaesthetized guinea pigs at 100 ug intravenous dose; format: functional
Cavia porcellus [4] = experiment: In vivo bronchodilator effect on histamine-induced bronchospasm in anaesthetized guinea pigs at 50 ug intravenous dose; format: functional
Cavia porcellus [5] = organism: Cavia porcellus; experiment: Inhibition of superoxide O2-generation from guinea pig peritoneal eosinophils; format: functional
Method in brief: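 Guinea pig peritoneal eosinophils (10^6/well) were incubated for 45 min at 37 °C in HBSS with p-iodonitrotetrazolium violet (0.5 mg/mL). Superoxide was measured as SOD-inhibitable dye reduction: cells were pelleted and dissolved overnight at room temperature in DMSO/0.6 M HCl, and absorbance was read at 492 nm.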

Phosphodiesterase 4 [6] = target: T2, Phosphodiesterase 4 (Homo sapiens, UniProt P27815+Q08499+Q07343+Q08493); experiment: Inhibition of guinea pig PDE IV; format: protein assay, Cavia porcellus; details: target entry is the homologue from another species
Phosphodiesterase 4 [7] = target: T2, Phosphodiesterase 4; experiment: Inhibition of solubilized eosinophil PDE IV; format: protein assay, Cavia porcellus
Cavia porcellus [8] = experiment: In vivo bronchodilator effect on histamine-induced bronchospasm in anaesthetized guinea pigs at 20 ug intravenous dose; format: functional
Cavia porcellus [9] = experiment: In vivo bronchodilator effect on histamine-induced bronchospasm in anaesthetized guinea pigs at 200 ug intravenous dose; format: functional

COc1ccc(C(=O)Nc2cnccc2Cl)cc1OC1CCCC1
IC50 (Phosphodiesterase 4A): 0.12 µM

COc1ccc(C(=O)Nc2c(F)cccc2Cl)cc1OC1CCCC1
IC50 [1]: > 1000 µM
IC50 (Phosphodiesterase 4A): 0.24 µM
IC50 [2]: > 1000 µM

COc1ccc(C(=O)Nc2cccc(Cl)c2Cl)cc1OC1CCCC1
IC50 [1]: > 200 µM
IC50 (Phosphodiesterase 4A): > 200 µM
IC50 [2]: > 200 µM

COc1ccc(C(=O)Nc2ccccc2C(C)=O)cc1OC1CCCC1
IC50 [1]: > 40 µM
IC50 (Phosphodiesterase 4A): 1.2 µM

COc1ccc(C(=O)Nc2ccccc2C(=O)c2ccccc2)cc1OC1CCCC1
IC50 [1]: > 40 µM
IC50 (Phosphodiesterase 4A): 1.7 µM
IC50 [2]: > 40 µM

COc1ccc(C(=O)Nc2cccc(C)c2)cc1OC1CCCC1
IC50 [1]: > 200 µM
IC50 (Phosphodiesterase 4A): 1 µM

COc1ccc(C(=O)Nc2ccccc2Cl)cc1OC(C)=O
IC50 (Phosphodiesterase 4A): 70 µM

COc1ccc(C(=O)Oc2c(Cl)cccc2Cl)cc1OC1CCCC1
IC50 (Phosphodiesterase 4A): > 1000 µM

COc1ccc(C(=O)Nc2ccncc2)cc1OC1CCCC1
IC50 (Phosphodiesterase 4A): 0.8 µM

COc1ccc(C(=O)Nc2nccs2)cc1OC1CCCC1
IC50 (Phosphodiesterase 4A): 6.5 µM

COc1ccc(C(=S)Nc2ccccc2Cl)cc1OC1CCCC1
IC50 (Phosphodiesterase 4A): 0.2 µM

COc1ccc(C(=O)Nc2c(F)cccc2F)cc1
IC50 (Phosphodiesterase 4A): 37 µM

COc1ccc(C(=O)Nc2ccccc2Cl)cc1OC(=O)c1ccccc1
IC50 (Phosphodiesterase 4A): > 1000 µM

COc1ccc(C(=O)Nc2c(C)cncc2C)cc1OC1CCCC1
IC50 (Phosphodiesterase 4A): 0.035 µM

COc1ccc(C(=O)Nc2ncccn2)cc1OC1CCCC1
IC50 (Phosphodiesterase 4A): 3.5 µM

COc1ccc(C(=O)Nc2cccnc2)cc1OC1CCCC1
IC50 (Phosphodiesterase 4A): 0.55 µM

COc1ccc(C(=O)Nc2ccc(F)cc2)cc1OC1CCCC1
IC50 [1]: > 1000 µM
IC50 (Phosphodiesterase 4A): > 1000 µM
IC50 [2]: > 1000 µM

CCCCOc1cc(C(=O)Nc2c(F)cccc2F)ccc1OC
IC50 (Phosphodiesterase 4A): 0.3 µM

COc1ccc(C(=O)Nc2c(Cl)c[n+]([O-])cc2Cl)cc1OC1CCCC1
Duration (Cavia porcellus [3]): 39 min
Reduction (Cavia porcellus [3]): 54%
Duration (Cavia porcellus [4]): 18 min
Reduction (Cavia porcellus [4]): 45%
IC50 (Cavia porcellus [5]): 0.3 µM
IC50 (Phosphodiesterase 4 [6]): 0.0023 µM
IC50 (Phosphodiesterase 4 [7]): 0.002 µM
IC50 (Phosphodiesterase 4A): 0.002 µM

COc1ccc(C(=O)Nc2ccc(Cl)cc2)cc1OC1CCCC1
IC50 [1]: > 1000 µM
IC50 (Phosphodiesterase 4A): > 1000 µM
IC50 [2]: > 1000 µM

COc1ccc(C(=O)Nc2c(Cl)cncc2Cl)cc1OC1CCCCC1
IC50 (Phosphodiesterase 4A): 0.05 µM

COc1ccc(C(=O)Nc2ccccc2C(F)(F)F)cc1OC1CCCC1
IC50 [1]: > 1000 µM
IC50 (Phosphodiesterase 4A): 3.1 µM
IC50 [2]: > 1000 µM

COc1ccc(C(=O)Nc2c(C)nsc2Br)cc1OC1CCCC1
IC50 (Phosphodiesterase 4A): 0.5 µM

COc1ccc(C(=O)Nc2cccc(Cl)c2)cc1OC1CCCC1
IC50 [1]: > 40 µM
IC50 (Phosphodiesterase 4A): 1.3 µM
IC50 [2]: > 40 µM

COc1ccc(C(=O)Nc2c(C)nsc2C#N)cc1OC1CCCC1
IC50 (Phosphodiesterase 4A): 0.2 µM

COc1ccc(C(=O)Nc2ccccc2Cl)cc1OC1CCCC1
Duration (Cavia porcellus [3]): 27 min
Reduction (Cavia porcellus [3]): 43%
IC50 (Cavia porcellus [5]): 0.45 µM
IC50 [1]: > 200 µM
IC50 (Phosphodiesterase 4 [6]): 0.186 µM
IC50 (Phosphodiesterase 4 [7]): 0.051 µM
IC50 (Phosphodiesterase 4A): 0.19 µM
IC50 [2]: > 200 µM

COc1ccc(C(=O)Nc2cnccn2)cc1OC1CCCC1
IC50 (Phosphodiesterase 4A): 0.25 µM

COc1ccc(C(=O)Nc2ncccc2C)cc1OC1CCCC1
IC50 (Phosphodiesterase 4A): 3.1 µM

COc1ccc(C(=O)Nc2c(C)cccc2C)cc1OC1CCCC1
Duration (Cavia porcellus [3]): 16 min
Reduction (Cavia porcellus [3]): 24%
IC50 (Cavia porcellus [5]): 0.17 µM
IC50 [1]: > 200 µM
IC50 (Phosphodiesterase 4 [6]): 0.106 µM
IC50 (Phosphodiesterase 4 [7]): 0.065 µM
IC50 (Phosphodiesterase 4A): 0.1 µM

COc1ccc(C(=O)Nc2c(F)c(F)nc(F)c2F)cc1OC1CCCC1
IC50 (Phosphodiesterase 4A): 0.55 µM

COc1ccc(C(=O)Nc2cc(Cl)ccc2Cl)cc1OC1CCCC1
IC50 [1]: > 200 µM
IC50 (Phosphodiesterase 4A): 0.5 µM

COc1ccc(C(=O)Nc2ccccc2SC)cc1OC1CCCC1
IC50 [1]: > 200 µM
IC50 (Phosphodiesterase 4A): 1.2 µM
IC50 [2]: > 200 µM

COc1ccc(C(=O)Nc2c(C)cccc2Cl)cc1OC1CCCC1
IC50 [1]: > 1000 µM
IC50 (Phosphodiesterase 4A): 0.1 µM
IC50 [2]: > 1000 µM

COc1ccc(C(=O)Nc2c(Cl)ncnc2Cl)cc1OC1CCCC1
IC50 (Phosphodiesterase 4A): 0.4 µM

CCCCOc1cc(C(=O)Nc2c(Br)cncc2Br)ccc1OC
IC50 (Phosphodiesterase 4A): 0.07 µM

COc1ccc(C(=O)Nc2ccccc2F)cc1OC1CCCC1
IC50 [1]: > 1000 µM
IC50 (Phosphodiesterase 4A): 10.7 µM
IC50 [2]: > 1000 µM

COc1ccc(C(=O)Nc2ccccc2C#N)cc1OC1CCCC1
IC50 [1]: 9.5 µM
IC50 (Phosphodiesterase 4A): 2.5 µM

COc1ccc(C(=O)Nc2ccccc2Cl)cc1OC(=O)C(C)(C)C
IC50 (Phosphodiesterase 4A): > 1000 µM

COc1ccc(C(=O)Nc2c(F)c(F)nc(F)c2Cl)cc1OC1CCCC1
IC50 (Phosphodiesterase 4A): 0.1 µM

O=C(Nc1c(F)cccc1F)c1cccc(OC2CCCC2)c1
IC50 (Phosphodiesterase 4A): 15 µM

COc1ccc(C(=O)Nc2c(F)cccc2F)cc1OC1CCCCC1
IC50 (Phosphodiesterase 4A): 0.4 µM

COc1ccc(C(=O)Nc2ccccn2)cc1OC1CCCC1
IC50 (Phosphodiesterase 4A): 1 µM

COc1ccc(C(=O)Nc2c(C)noc2C)cc1OC1CCCC1
IC50 (Phosphodiesterase 4A): 0.45 µM

COc1ccc(C(=O)Nc2c(Cl)cncc2Cl)cc1OC
IC50 (Phosphodiesterase 4A): 0.1 µM

COc1ccc(C(=O)Nc2c(F)cccc2F)cc1OC
IC50 (Phosphodiesterase 4A): 0.9 µM

COc1ccc(C(=O)Nc2c(Cl)cncc2Cl)cc1OC1CC2CCC1C2 (racemic)
Duration (Cavia porcellus [3]): 59 min
Reduction (Cavia porcellus [3]): 80%
Duration (Cavia porcellus [4]): 29 min
Reduction (Cavia porcellus [4]): 35%
IC50 (Cavia porcellus [5]): 0.022 µM
IC50 (Phosphodiesterase 4 [6]): 0.0014 µM
IC50 (Phosphodiesterase 4 [7]): 0.0005 µM
IC50 (Phosphodiesterase 4A): 0.001 µM

COc1ccc(C(=O)Nc2c(Br)cncc2Br)cc1OC1CCCC1
IC50 (Phosphodiesterase 4A): 0.007 µM

COc1ccc(C(=O)Nc2ccccc2Br)cc1OC1CCCC1
IC50 [1]: > 1000 µM
IC50 (Phosphodiesterase 4A): 0.13 µM
IC50 [2]: > 1000 µM

COc1ccc(C(=O)Nc2ccccc2O)cc1OC1CCCC1
IC50 [1]: > 200 µM
IC50 (Phosphodiesterase 4A): 1.3 µM
IC50 [2]: > 200 µM

COc1ccc(C(=O)Nc2ccncc2Cl)cc1OC1CCCC1
Reduction (Cavia porcellus [8]): 26%
IC50 (Cavia porcellus [5]): 0.03 µM
Duration (Cavia porcellus [9]): 15 min
IC50 (Phosphodiesterase 4 [6]): 0.016 µM
IC50 (Phosphodiesterase 4 [7]): 0.002 µM
IC50 (Phosphodiesterase 4A): 0.016 µM

COc1ccc(C(=O)Nc2ccccc2Cl)cc1OC
IC50 (Phosphodiesterase 4A): 0.65 µM

COc1ccc(C(=O)Nc2c(Cl)c(F)nc(F)c2Cl)cc1OC1CCCC1
IC50 (Phosphodiesterase 4A): 0.02 µM

COc1ccc(C(=O)Nc2ccc(C)cc2)cc1OC1CCCC1
IC50 [1]: > 200 µM
IC50 (Phosphodiesterase 4A): > 200 µM
IC50 [2]: > 200 µM

COc1ccc(C(=O)Nc2c(Cl)cncc2Cl)cc1OC1CC2CCC1C2 (stereo in doubt; (-)16f)
IC50 (Phosphodiesterase 4A): 0.001 µM

COc1ccc(C(=O)Nc2c(F)cnc(F)c2F)cc1OC1CCCC1
IC50 (Phosphodiesterase 4A): 0.085 µM

COc1ccc(C(=O)Nc2ncccc2Cl)cc1OC1CCCC1
IC50 (Phosphodiesterase 4A): 0.36 µM

COc1ccc(C(=O)Nc2c(Cl)cccc2Cl)cc1OC1CC2CCC1C2 (centres undefined)
IC50 (Phosphodiesterase 4A): 0.01 µM

COc1ccc(C(=O)Nc2c(Br)cccc2Br)cc1OC1CCCC1
IC50 [1]: > 1000 µM
IC50 (Phosphodiesterase 4A): 0.4 µM

COc1ccc(C(=O)Nc2c(C)nsc2C)cc1OC1CCCC1
IC50 (Phosphodiesterase 4A): 0.5 µM

COc1ccc(C(=O)Nc2c(Cl)cncc2Cl)cc1OC1CC2CCC1C2 (stereo in doubt; (+)16g)
IC50 (Phosphodiesterase 4A): 0.001 µM

CCCOc1cc(C(=O)Nc2c(F)cccc2F)ccc1OC
IC50 (Phosphodiesterase 4A): 1.6 µM

COc1ccc(C(=O)Nc2ccccc2[N+](=O)[O-])cc1OC1CCCC1
IC50 [1]: > 200 µM
IC50 (Phosphodiesterase 4A): 0.25 µM

COc1ccc(C(=O)Nc2ccccc2C)cc1OC1CCCC1
IC50 [1]: > 1000 µM
IC50 (Phosphodiesterase 4A): 0.3 µM
IC50 [2]: > 1000 µM

COC(=O)c1ccccc1NC(=O)c1ccc(OC)c(OC2CCCC2)c1
IC50 [1]: > 40 µM
IC50 (Phosphodiesterase 4A): 3 µM
IC50 [2]: > 40 µM

COc1ccc(C(=O)Nc2ccccc2Cl)cc1OC(=O)C1CCCC1
IC50 (Phosphodiesterase 4A): > 1000 µM

COc1ccc(C(=O)NCc2ccccc2Cl)cc1OC1CCCC1
IC50 (Phosphodiesterase 4A): > 1000 µM
